Screening data (PubChem)
A selection: hits, their analogues and other compounds. The true share with any hit is near 2.3%.
GSTO1 inh – GSTO1 inhibition, counter-screen for RBBP9 inhibitors; P78417; recombinant GSTO1, activity-based probe fluorescence polarization; inhibition, % at 5.96 µM; 1.1% of 300,000 active; AID 1974;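 active = inhibition above the campaign mean inhibition plus 3 SD, cut at about 35% in these data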;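 note: 0% = GSTO1-1 with DMSO and 100% = wells lacking GSTO1-1 enzyme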
Fam108B counter – counter-screen for RBBP9 inhibitors: inhibitors of mouse Fam108B; inhibition, % at 9.51 µM; 0.33% of 300,000 active; recombinant Fam108B, FP-Rh probe fluorescence polarization;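 active = inhibition above the screen mean inhibition plus 3 SD, computed separately per campaign, cut at about 18% in these data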;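 note: inhibitors lower polarization as less probe binds the enzyme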
PME-1 inh – PME-1 (human) inhibition. Q9Y570. recombinant PME-1, FP-Rh probe fluorescence polarization. inhibition, % at 5.9 µM. 0.53% of 320,000 active;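 active = inhibition above the campaign mean of all compounds plus 3 SD, cut at about 26% in these data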;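 note: competitive labeling of PME-1 active site by serine hydrolase directed probe; 0% = PME-1 with DMSO and 100% = wells lacking PME-1 enzyme; inhibitors block probe labeling so polarization falls and inhibition rises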
Target sequence (Q9Y570 whole entry, looked up): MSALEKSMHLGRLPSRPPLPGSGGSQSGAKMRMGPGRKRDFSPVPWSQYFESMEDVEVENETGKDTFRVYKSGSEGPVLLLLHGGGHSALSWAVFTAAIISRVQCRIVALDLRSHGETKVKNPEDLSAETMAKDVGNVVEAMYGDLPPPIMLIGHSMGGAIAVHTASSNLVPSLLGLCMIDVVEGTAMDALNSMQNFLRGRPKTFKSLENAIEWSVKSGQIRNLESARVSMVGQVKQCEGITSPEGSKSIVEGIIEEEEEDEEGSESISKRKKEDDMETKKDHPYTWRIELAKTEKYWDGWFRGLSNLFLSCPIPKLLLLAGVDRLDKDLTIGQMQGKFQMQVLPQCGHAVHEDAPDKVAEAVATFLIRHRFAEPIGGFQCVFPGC
RBBP9 inhibitor – human RBBP9 hydrolase inhibition. 0.2% of 220,000 active. recombinant RBBP9, FP-Rh probe fluorescence polarization. inhibition, % at 7.94 µM. AID 1515. O75884;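 active = inhibition above the campaign mean of all tested compounds plus 3 SD, cut at about 14% in these data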;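 note: plate controls were DMSO wells with RBBP9 for no effect and wells lacking RBBP9 protein for full effect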
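Controls: DMSO-treated enzyme wells and wells lacking RBBP9 | Material: RBBP9 protein | Technique: Fluorescence polarization | Replication: Single well per compound, no replicates | Buffer or medium: Tris-NaCl-Pluronic buffer, pH 8.0 | Timing: 30 min compound preincubation, 45 min probe labeling, 25 °C | Read-out basis: Percent inhibition from mP, scaled between DMSO and no-protein wells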
PRMT1 FP inh – blocks human protein arginine methyltransferase 1; inhibition, % at 2.79 µM; recombinant PRMT1, activity-based probe fluorescence polarization; AID 652257; 1.3% of 370,000 active; Q99873;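 active = inhibition above about 21% made by adding two undisclosed values, limit read from the data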
PAD4 FP inh – inhibitors of human PAD4; Q9UM07; recombinant PAD4, RCA probe fluorescence polarization; inhibition, % at 6.36 µM; 0.41% of 330,000 active;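 active = percent inhibition above a cutoff equal to the mean of all tested compounds plus 3 SD, cut at about 15% in these data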;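 note: 0% = PAD4 with RCA probe and DMSO and 100% = probe without PAD4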
RBBP9 inh conf – confirmation of human RBBP9 inhibitors; shares compounds with RBBP9 inhibitor; recombinant RBBP9, FP-Rh probe fluorescence polarization; inhibition, % at 7.94 µM; 36% of 410 active; AID 1537;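 active = inhibition above the hit cutoff derived for the primary screen, cut at about 15% in these data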;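 note: 0% = RBBP9 with DMSO and 100% = wells lacking RBBP9 protein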
The depositor's hits bear a star.

Results for Cc1cc(C)nc(/N=C(\NC(=O)C(C)(C)C)Nc2ccc(F)cc2)n1 ?
GSTO1 inh: 17.1; Fam108B counter: 1.2; PME-1 inh: -11.5; RBBP9 inhibitor: 14.8*; PRMT1 FP inh: 3.5; PAD4 FP inh: 1.1; RBBP9 inh conf: 7.4

How did CC(NC(=O)c1ccc(NC(=O)c2ccco2)cc1)c1ccccc1 (centres undefined) do in these assays?
GSTO1 inh: -3.1; Fam108B counter: -3.5; PME-1 inh: 0.7; PRMT1 FP inh: 0.3; PAD4 FP inh: -1.9

How did O=C(Nc1ccccc1)c1cccc(=O)o1 do in these assays?
GSTO1 inh: 7.5; Fam108B counter: -0.3; PME-1 inh: -0.2; RBBP9 inhibitor: 17.5*; PRMT1 FP inh: -4.1; PAD4 FP inh: -2.9; RBBP9 inh conf: 4.1

What do the screens show for `CCCCCCCC1CC(CSc2ncn[nH]2)OC1=O` (centres undefined)?
GSTO1 inh: -7.0; Fam108B counter: 5.3; PME-1 inh: 0.9; RBBP9 inhibitor: 4.0; PRMT1 FP inh: 0.2; PAD4 FP inh: -4.6

Results for Cc1cc(C)c(C)c(Cn2c(CO)nc3ccccc32)c1C ?
GSTO1 inh: 6.7; Fam108B counter: 1.9; PME-1 inh: 9.2; RBBP9 inhibitor: -1.7; PRMT1 FP inh: -2.5; PAD4 FP inh: 2.9

Results for COC(=O)[C@@]1(Cc2ccc(F)cc2)[C@H]2c3cc(C(=O)N4CCCC4)n(CCc4c[nH]c5ccccc45)c3C[C@H]2CN1C(=O)c1ccccc1 ?
PRMT1 FP inh: -1.5

How did CC1=CC(C)(C)N2C(=O)C3(C(C#N)=C(N)OC4=C3C(=O)CC(C)(C)C4)c3cccc1c32 (centres undefined) do in these assays?
RBBP9 inhibitor: -3.0; PRMT1 FP inh: 0.2

What do the screens show for `Cc1nc2ccccc2c(=O)n1/N=C/c1c(O)ccc2oc3c(c12)CCCC3`?
GSTO1 inh: 9.3; Fam108B counter: -1.4; PME-1 inh: -0.9; RBBP9 inhibitor: 19.3*; PRMT1 FP inh: 2.2; PAD4 FP inh: -2.7; RBBP9 inh conf: 4.5

How did O=C(COc1ccc2ccccc2c1)Nc1ccc(Cc2ccncc2)cc1 do in these assays?
GSTO1 inh: -0.1; Fam108B counter: -4.0; PME-1 inh: -8.0; RBBP9 inhibitor: 28.3*; PRMT1 FP inh: -1.1; PAD4 FP inh: -0.5; RBBP9 inh conf: 2.7

What do the screens show for `FC(F)(F)c1cccc(N2CCN(c3nnnn3-c3ccccc3)CC2)c1`?
GSTO1 inh: 4.1; Fam108B counter: -1.0; PME-1 inh: 3.2; RBBP9 inhibitor: -7.1; PRMT1 FP inh: 0.7; PAD4 FP inh: -0.6

How did CN=c1scc(-c2ccco2)n1/N=C/c1ccc(O)c(O)c1 do in these assays?
RBBP9 inhibitor: 25.9*; PRMT1 FP inh: 9.3; RBBP9 inh conf: 5.6

Results for OC(CNC1Cc2ccccc2C1)COc1ccc(F)cc1 (centres undefined) ?
GSTO1 inh: 1.4; Fam108B counter: -2.8; PME-1 inh: 3.2; RBBP9 inhibitor: 15.3*; PRMT1 FP inh: 6.3; PAD4 FP inh: -2.3; RBBP9 inh conf: 7.2

What do the screens show for `CC1CC(C)CN(C(=O)C2CCCN(S(=O)(=O)c3cccc4nonc34)C2)C1` (centres undefined)?
GSTO1 inh: -3.8; Fam108B counter: -5.2; PME-1 inh: 4.5; RBBP9 inhibitor: -6.5; PRMT1 FP inh: 0.4; PAD4 FP inh: -8.7

How did Cc1cc(C(=O)NN=C2C3CC4CC(C3)CC2C4)c2ccccc2n1 do in these assays?
GSTO1 inh: -2.1; Fam108B counter: -3.7; PME-1 inh: -0.3; RBBP9 inhibitor: 14.8*; PRMT1 FP inh: -0.2; PAD4 FP inh: -4.9; RBBP9 inh conf: 6.7

How did CCOC(=O)Cc1nn(C)c(=O)c2ccccc12 do in these assays?
GSTO1 inh: 5.1; Fam108B counter: 8.2; PME-1 inh: -7.9; RBBP9 inhibitor: 15.9*; PRMT1 FP inh: 4.8; PAD4 FP inh: 3.9; RBBP9 inh conf: 0.0

How did COc1ccc(C(=O)O/N=C(\C)c2nccs2)cc1 do in these assays?
GSTO1 inh: -0.9; Fam108B counter: 3.5; PME-1 inh: 7.1; RBBP9 inhibitor: 18.7*; PRMT1 FP inh: -10.4; PAD4 FP inh: 0.5; RBBP9 inh conf: 39.5*

What do the screens show for `COc1ccc(-c2cn(-c3ccc(C)c(Cl)c3)c(=S)[nH]2)cc1OC`?
GSTO1 inh: 2.0; Fam108B counter: 0.6; PME-1 inh: -4.0; PRMT1 FP inh: 7.0; PAD4 FP inh: -4.8
